# According to ChEMBL document CHEMBL1165856, “Naftifine-analogues as anti-Trypanosoma cruzi agents” (Eur J Med Chem, 2010):
# Key:
# Trypanosoma cruzi [1] = assay: Antitrypanosomal activity against Trypanosoma cruzi Tulahuen 2 at 25 uM; format: functional
# Outline: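 Tulahuen 2 epimastigotes (8 × 10⁶ cells/mL, 28 °C, BHI-tryptose with 5% FBS) were exposed to a single drug concentration, with final DMSO ≤0.4% and a vehicle control. Percent growth inhibition = {1 − [(Ap − A0p)/(Ac − A0c)]} × 100, using A600 of drug and control cultures at day 0 and day 5.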
# Aspergillus flavus = assay: Antifungal activity against Aspergillus flavus ATCC 9170 after 48 hrs; format: functional; details: ATCC 9170, 48 h
# Outline: (§1)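 Aspergillus spp. were tested by CLSI M38-A broth microdilution in RPMI 1640 with MOPS at pH 7.0. Spore inoculum is 10³ CFU/mL, with two-fold compound dilutions and final DMSO ≤1%. Incubated at 35 °C in a moist, dark chamber. MIC is read visually as total growth inhibition, at a time set by growth of the control fungus.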
# Nannizzia gypsea = assay: Antifungal activity against Microsporum gypseum C 115 after 48 hrs; format: functional; details: C 115, 48 h
# Outline: (§2)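 Dermatophytes were tested by CLSI M38-A microdilution in MOPS-buffered RPMI 1640 at pH 7.0. Inoculum is 10³ CFU/mL, with two-fold serial compound dilutions and final DMSO ≤1%. Trays are kept at 28–30 °C in a moist, dark chamber. MIC is the lowest concentration with total growth inhibition, read visually when control growth allows.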
# Candida albicans = assay: Antifungal activity against Candida albicans ATCC 10231 after 48 hrs; format: functional; details: ATCC 10231, 48 h
# Outline: (§3)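 CLSI M27-A2 broth microdilution in RPMI 1640 buffered to pH 7.0 with MOPS. Inoculum is 10³ CFU/mL from Sabouraud-grown yeasts. Compound is two-fold serially diluted, final DMSO ≤1%. Incubated at 35 °C in a moist, dark chamber and read visually at 48 h. MIC is the lowest concentration giving total growth inhibition.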
# Trichophyton rubrum = assay: Antifungal activity against Trichophyton rubrum C 113 after 48 hrs; format: functional; details: C 113, 48 h; outline: as §2
# Candida tropicalis = assay: Antifungal activity against Candida tropicalis C 131 2000 after 48 hrs; format: functional; details: Candida tropicalis, C 131 2000, 48 h; for MIC: read-out: MIC; outline: as §3
# Cryptococcus neoformans = assay: Antifungal activity against Cryptococcus neoformans ATCC 32264 after 48 hrs; format: functional; details: Cryptococcus neoformans, ATCC 32264, 48 h; for MIC: read-out: MIC; outline: as §3
# [2] = system: Trichophyton mentagrophytes; assay: Antifungal activity against Trichophyton mentagrophytes ATCC 9972 after 48 hrs; format: functional; details: ATCC 9972, 48 h; outline: as §2
# Aspergillus niger = assay: Antifungal activity against Aspergillus niger ATCC 9029 after 48 hrs; format: functional; details: ATCC 9029, 48 h; outline: as §1
# Saccharomyces cerevisiae = assay: Antifungal activity against Saccharomyces cerevisiae ATCC 9763 after 48 hrs; format: functional; details: ATCC 9763, 48 h; outline: as §3
# Aspergillus fumigatus = assay: Antifungal activity against Aspergillus fumigatus ATCC 26934 after 48 hrs; format: functional; details: ATCC 26934, 48 h; outline: as §1
# Trypanosoma cruzi [3] = assay: Antitrypanosomal activity against Trypanosoma cruzi Tulahuen 2; format: functional; details: read-out: ID50 (the source's name)
# Outline: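 Epimastigotes were grown at 28 °C in BHI-tryptose with 5% FBS. Stationary-phase parasites are inoculated at 8 × 10⁶ cells/mL into medium containing increasing drug concentrations from DMSO stock (final DMSO ≤0.4%; vehicle control). Growth is followed by A600. ID50 is the concentration that halves the day-5 absorbance ratio relative to control.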
# [4] = Selectivity index, ratio of ID50 for mouse J774 cells to ID50 for Trypanosoma cruzi Tulahuen 2; format: toxicity, cell-based; details: J774 cells versus Trypanosoma cruzi Tulahuen 2
# Outline: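 Selectivity index is the ID50 in J-774 macrophages (48 h MTT) divided by the ID50 against Tulahuen 2 epimastigotes (day-5 A600 growth).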
# [5] = Cytotoxicity against mouse J774 cells after 48 hrs by MTT assay; format: cell-based; details: read-out: ID50
# Outline: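 J-774 macrophages were seeded at 1 × 10⁵ cells/well in RPMI 1640 with 20% heat-inactivated FCS and left to attach for 48 h at 37 °C in 5% CO₂. Cells were then exposed to compounds for 48 h. MTT was added at 0.4 mg/mL final, formazan was dissolved in DMSO, and A595 was read. ID50 is the concentration cutting control absorbance by 50%, averaged over three experiments.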
Compound,MIC (Aspergillus flavus) [µg/mL],MIC (Nannizzia gypsea) [µg/mL],MIC (Candida albicans) [µg/mL],MIC (Trichophyton rubrum) [µg/mL],MIC (Candida tropicalis) [µg/mL],MIC (Cryptococcus neoformans) [µg/mL],MIC [2] [µg/mL],MIC (Aspergillus niger) [µg/mL],MIC (Saccharomyces cerevisiae) [µg/mL],MIC (Aspergillus fumigatus) [µg/mL],IC50 (Trypanosoma cruzi [3]) [µM],inhibition at 25 µM (Trypanosoma cruzi [1]) [%],MFC (Nannizzia gypsea) [µg/mL],MFC (Trichophyton rubrum) [µg/mL],MFC [2] [µg/mL],further results
O=[N+]([O-])c1ccc2c(c1)c(OCc1ccccc1)nn2CCOCCN(CCC/C=C/c1ccccc1)CCOCCn1nc(OCc2ccccc2)c2cc([N+](=O)[O-])ccc21,–,–,–,–,–,–,–,–,–,–,–,0,–,–,–,–
C=CCNC(=S)N/N=C/c1ccc2c(c1)[n+]([O-])c(C#N)c(N)[n+]2[O-],> 250,> 250,> 250,> 250,> 250,> 250,> 250,> 250,> 250,> 250,–,6,–,–,–,–
Cc1c(C(=O)Nc2ccccc2)[n+]([O-])c2cc(CN3CCN(C/C=C/c4ccccc4)CC3)ccc2[n+]1[O-],> 250,125,> 250,125,> 250,–,125,> 250,> 250,> 250,25.4,–,> 250,> 250,> 250,–
C=CCNC(=S)N/N=C/c1ccc2c(c1)[n+]([O-])c(C)c(C)[n+]2[O-],> 250,> 250,> 250,> 250,> 250,> 250,> 250,> 250,> 250,> 250,–,21,–,–,–,–
CN(C/C=C/c1ccccc1)Cc1ccc2c(c1)[n+]([O-])c(C#N)c(N)[n+]2[O-],–,–,–,–,–,–,–,–,–,–,–,0,–,–,–,–
N#Cc1c(N)[n+]([O-])c2ccc(CN3CCN(C/C=C/c4ccccc4)CC3)cc2[n+]1[O-],–,–,–,–,–,–,–,–,–,–,–,0,–,–,–,–
N#Cc1c2ccccc2[n+]([O-])n1CC/C=C\c1ccc(Cl)cc1,–,–,–,–,–,–,–,–,–,–,–,20,–,–,–,–
[O-][n+]1onc2ccc(CN3CCN(C/C=C/c4ccccc4)CC3)cc21,–,–,–,–,–,–,–,–,–,–,–,14,–,–,–,–

# More lines, main results first:
MIC (Aspergillus flavus) [µg/mL],MIC (Nannizzia gypsea) [µg/mL],MIC (Candida albicans) [µg/mL],MIC (Trichophyton rubrum) [µg/mL],MIC (Candida tropicalis) [µg/mL],MIC (Cryptococcus neoformans) [µg/mL],MIC [2] [µg/mL],MIC (Aspergillus niger) [µg/mL],MIC (Saccharomyces cerevisiae) [µg/mL],MIC (Aspergillus fumigatus) [µg/mL],IC50 (Trypanosoma cruzi [3]) [µM],Compound,inhibition at 25 µM (Trypanosoma cruzi [1]) [%],MFC (Nannizzia gypsea) [µg/mL],MFC (Trichophyton rubrum) [µg/mL],MFC [2] [µg/mL],further results
> 250,250,> 250,250,> 250,250,250,> 250,> 250,> 250,–,C=CCNC(=S)N/N=C/c1ccc2c(c1)[n+]([O-])c(C(=O)Nc1ccccc1)c(C)[n+]2[O-],0,250,250,250,MFC (Cryptococcus neoformans): > 250 µg/mL
–,–,–,–,–,–,–,–,–,–,7.5,C=CCNC(=S)N/N=C/c1ccc2c(c1)[n+]([O-])c(C(=O)OCC)c(-c1ccccc1)[n+]2[O-],–,–,–,–,selectivity ratio [4]: > 33.3; CC50 at 48 h [5]: > 400 µM
> 250,250,> 250,250,> 250,> 250,250,> 250,> 250,> 250,7.2,C=CCNC(=S)N/N=C/c1ccc2c(c1)=[N+]([O-])C(C)(C)[N+]=2[O-],–,250,250,250,selectivity ratio [4]: 14.4; CC50 at 48 h [5]: 104 µM
–,–,–,–,–,–,–,–,–,–,7.8,CN(C/C=C/c1ccccc1)CCCCCn1nc(OCc2ccccc2)c2cc([N+](=O)[O-])ccc21,–,–,–,–,selectivity ratio [4]: < 12.8; CC50 at 48 h [5]: < 100 µM
> 250,250,250,125,250,125,125,> 250,125,> 250,9.5,CCOC(=O)c1c(-c2ccccc2)[n+]([O-])c2ccc(CN3CCN(C/C=C/c4ccccc4)CC3)cc2[n+]1[O-],–,> 250,250,250,MFC (Candida albicans): > 250 µg/mL; selectivity ratio [4]: < 10.5; MFC (Candida tropicalis): > 250 µg/mL; MFC (Cryptococcus neoformans): 250 µg/mL; CC50 at 48 h [5]: < 100 µM; MFC (Saccharomyces cerevisiae): 250 µg/mL
> 250,62.5,> 250,62.5,> 250,> 250,62.5,> 250,> 250,> 250,–,N#Cc1c2ccccc2[n+]([O-])n1C/C=C/c1ccccc1,28,125,125,125,–
